Here are results for 63 molecules from ChEMBL document CHEMBL1125878, “Aminoalkynyldithianes. A new class of calcium channel blockers” (J Med Chem, 1991).

Holding throughout (assay type): functional
Test [1] is filed under the species Cavia porcellus. Description: Antagonism of calcium-induced contractions of guinea pig ileal strips. The essentials: (§1)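 Guinea pig ileal strips held at 0.5 g resting tension, equilibrated 60 min, isometric recording. Depolarized with KCl (80 mM) 6 min, then cumulative CaCl2 0.2-8.0 mM; wash, control curve, then curves with three drug concentrations added right after KCl (6 min). Kb = concentration giving 2-fold rightward shift, from EC50 ratios; means of 3-10 experiments ± SE.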

The nature of test [2]: The compound was tested for inhibition of calcium influx into neuronal (NG108-15) cells. The note with it: Mus musculus. The essentials: (§2)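 NG108-15 cells, differentiated with dibutyryl cAMP (1.0 mM, 4 days), loaded with Quin 2-AM (100 μM) 1 h at 37 °C, washed. Suspensions (ca. 3 × 10^6 cells) at 37 °C preincubated 1 min with drug, then depolarized with KCl (50 mM); fluorescence ex 339/em 492 nm. IC50 = half-maximal fluorescence decrease, logit analysis; means ± SE.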

Test [3] is filed under the species Cavia porcellus. Description: The compound was tested for antagonism of calcium-induced contractions of guinea pig ileal strips. The essentials:
as §1

Test [4] in a line: The compound was tested for inhibition of calcium influx into neuronal (NG108-15) cells. The note with it: Mus musculus. The essentials: as §2

Turning to `OC1(C2(CCC#CCN3CCCCC3)SCCCS2)c2ccccc2Sc2ccccc21`, the Kb (in general, the equilibrium dissociation constant of an antagonist, usually derived from a functional assay) in the test listed under Cavia porcellus [1] was found to be 3660 nM.
Same read-out and setting: the value for `COc1ccc(N(C)CC#CCCC2SCCCS2)cc1OC` was 2220 nM; that for `CN(CC#CCCC1(C(O)(c2ccccc2)c2ccccc2)SCCCS1)CCc1ccccc1` was 2650 nM.
Still for that read-out and setting: the value for `CCN(CC)CC#CCCC1(C(C)(O)c2ccccc2)SCCCS1` (stereo not drawn) was 2510 nM; that for `CN(CC#CCCC1SCCCS1)CCc1ccccc1` was 2270 nM; that for `CCN(CC)CC#CCCC1(Cc2ccccc2)SCCCS1` was 1960 nM.
As to `CCN(CC)CC#CCCC1(C2(O)CCCc3ccccc32)SCCCS1` (stereo not drawn), the Kb in the test filed under Cavia porcellus [1] amounted to 830 nM.
On the same count and under the same terms, the value for `CCCN(CC#CCCCC1SCCCS1)CCC` was 7500 nM; that for `CCN(CC)CC#CCCC1(C(O)(c2ccccc2)C2CCCCC2)SCCCS1` (stereo not drawn) was 1140 nM.
On to `CC(C)N(CC#CCCCC1(C2(O)c3ccccc3Oc3ccccc32)SCCCS1)C(C)C`, for which the Kb in the test filed under Cavia porcellus [1] stood at 200 nM. Moreover, the IC50 (as a rule, the concentration at which inhibition is half-maximal) in test [2] amounted to 4600 nM.
In the case of `CN(CC#CCCC1(C2(O)c3ccccc3Oc3ccccc32)SCCCS1)CCCCc1ccccc1`, the Kb in the test listed under Cavia porcellus [1] is 1900 nM.
Still for that read-out and setting: for `CN(CC#CCCC1(C2(O)c3ccccc3Sc3ccccc32)SCCCS1)CCCCc1ccccc1` the value was 3400 nM; for `CCN(CC)CC#CCCC1(C(c2ccccc2)c2ccccc2)SCCCS1`, 500 nM.
Still for that read-out and setting: the value for `CN(CC#CCCC1(C2(O)c3ccccc3Oc3ccccc32)SCCCS1)CCCc1ccccc1` was 3090 nM.
For the molecule `COc1ccc(CCN(C)CC#CCCC(O)(c2ccccc2)C2SCCCS2)cc1OC` (stereo not drawn), in the test listed under Cavia porcellus [1], the Kb was determined as 1230 nM. Also, the IC50 in test [2] came out at 1800 nM.
Consider `COc1ccc([C@@H]2Sc3ccccc3N(CCN(C)C)C(=O)[C@@H]2OC(C)=O)cc1` [DILTIAZEM], for which, in the test listed under Cavia porcellus [3], the Kb was found to be 47 nM. For the same molecule, in test [4], the IC50 was found to be 14900 nM.
With `CN(C)CC#CCCC1(C2(O)c3ccccc3Sc3ccccc32)SCCCS1`, the Kb in the test listed under Cavia porcellus [1] was 680 nM.
Consider `CCN(C)CC#CCCC1SCCCS1`, for which the IC50 in test [2] was above 10000 nM.
Consider `CN(CC#CCCC1(c2ccccc2)SCCCS1)CCc1ccccc1`, for which, in the test filed under Cavia porcellus [1], the Kb worked out at 1740 nM. Moreover, the IC50 in test [2] was determined as 5400 nM.
Consider `CCN(CC)CC#CCC1(c2ccccc2)SCCCS1`, for which the Kb in the test listed under Cavia porcellus [1] turned out to be 4270 nM. The IC50 in test [2] worked out at 6400 nM.
On to `CN(CC#CCCC1SCCCS1)CCCCc1ccccc1`, for which the Kb in the test listed under Cavia porcellus [1] stood at 3430 nM.
Regarding `CN(CC#CCCC1SCCCS1)Cc1ccccc1`, the Kb in the test filed under Cavia porcellus [1] was determined as 8020 nM.
With `CCN(CC)CC#CCCCCC1(C2(O)c3ccccc3Oc3ccccc32)SCCCS1`, in the test filed under Cavia porcellus [1], the Kb turned out to be 1740 nM.
The same measure, in the same setting: the value for `CN(CC#CCCC1SCCCS1)CCCc1ccccc1` was 2980 nM.
With `CCN(CC)CC#CCCC(O)(c1ccccc1)C1SCCCS1` (stereo not drawn), the Kb in the test listed under Cavia porcellus [1] was found to be 6700 nM. In test [2], the half-maximal inhibitory concentration (IC50) is 17700 nM.
As for `CCN(CC)CC#CCCC1(C2(O)c3ccccc3Sc3ccccc32)SCCCS1`, the Kb in the test listed under Cavia porcellus [1] is 130 nM.
On the same count and under the same terms, the value for `CCCN(CC#CCCCC1(C2(O)c3ccccc3Oc3ccccc32)SCCCS1)CCC` was 470 nM.
In the case of `OC1(C2(CCC#CCN3CCCCC3)SCCCS2)c2ccccc2Oc2ccccc21`, the Kb in the test listed under Cavia porcellus [1] came to 390 nM. The concentration for half-maximal inhibition (IC50) in test [2] is 6400 nM.
Consider `CCN(CC)CC#CCCC1(C2(O)c3ccccc3Sc3ccc(Cl)cc32)SCCCS1` (stereo not drawn), for which the Kb in the test filed under Cavia porcellus [1] came out at 330 nM.
On the same count and under the same terms, the value for `OC1(C2(CCC#CCN3CCCCC3)SCCCS2)c2ccccc2Sc2ccc(Cl)cc21` (stereo not drawn) was 6090 nM; that for `CN(CC#CCCC1SCCCS1)Cc1ccc2ccccc2c1` was 8330 nM; that for `CN(CC#CCCCC1SCCCS1)Cc1ccccc1` was 4450 nM.
In the case of `CCN(CC#CCCC1(C2(O)c3ccccc3Oc3ccccc32)SCCCS1)C(C)C`, the Kb in the test listed under Cavia porcellus [1] is 460 nM.
On the same count and under the same terms, for `CCN(CC)CC#CCCC1(C2(O)c3ccccc3CCc3ccccc32)SCCCS1` the value was 1270 nM.
As for `CCCN(CC#CCC1(c2ccccc2)SCCCS1)CCC`, in the test filed under Cavia porcellus [1], the Kb was 1010 nM. For the same molecule, the IC50 in test [2] was determined as 1700 nM.
As for `CCCN(CC#CCCCC1(C2(O)c3ccccc3Sc3ccccc32)SCCCS1)CCC`, the Kb in the test filed under Cavia porcellus [1] is 770 nM.
The same measure, in the same setting: the value for `CN(CC#CCCC1(C(O)(c2ccccc2)c2ccccc2)SCCCS1)Cc1ccccc1` was 3170 nM; that for `CN(CC#CCCCC1SCCCS1)CCc1ccccc1` was 4150 nM.
With `CCN(CC)CC#CCCCC1(C2(O)c3ccccc3Oc3ccccc32)SCCCS1`, the Kb in the test filed under Cavia porcellus [1] worked out at 170 nM. The IC50 in test [2] was determined as 1000 nM.
As to `CN(CC#CCCC1(C(O)(c2ccccc2)c2ccccc2)SCCCS1)CCCc1ccccc1`, the Kb in the test listed under Cavia porcellus [1] came out at 1630 nM.
In the case of `COc1ccc(CCN(C)CC#CCC2(c3ccccc3)SCCCS2)cc1OC`, in the test listed under Cavia porcellus [1], the Kb is 1170 nM. In addition, in test [2], the IC50 was determined as 1500 nM.
On the same counts, the results for `CCN(CC)CC#CCCC1(c2ccccc2)SCCCS1` are 900 nM and 6800 nM.
Regarding `CCN(C)CC#CCCC1(C2(O)c3ccccc3Oc3ccccc32)SCCCS1`, the Kb in the test listed under Cavia porcellus [1] amounted to 1510 nM.
Same read-out and setting: the value for `CN1CCN(CC#CCCC2(C3(O)c4ccccc4Oc4ccccc43)SCCCS2)CC1` was 490 nM; that for `CCN(CC)CC#CCCCCC1SCCCS1` was above 5000 nM; that for `CN(CC#CCCC1(C2(O)c3ccccc3Sc3ccccc32)SCCCS1)CCCc1ccccc1` was 4160 nM.
For the molecule `COc1ccc(CCN(C)CCCC(C#N)(c2ccc(OC)c(OC)c2)C(C)C)cc1OC` (stereo not drawn) [VERAPAMIL], in the test listed under Cavia porcellus [1], the Kb was 20 nM. Further, in test [2], the IC50 amounted to 6500 nM.
As to `CCN(CC)CC#CCCC1(C2(O)c3ccccc3C=Cc3ccccc32)SCCCS1`, the Kb in the test listed under Cavia porcellus [1] came out at 300 nM.
Still for that read-out and setting: for `OCCN1CCN(CC#CCCC2SCCCS2)CC1` the value was above 10000 nM; for `CN(CC#CCCC1SCCCS1)CCc1cccc2ccccc12`, 1520 nM; for `CN(C)CC#CCCC1(C2(O)c3ccccc3Sc3ccc(Cl)cc32)SCCCS1` (stereo not drawn), 2330 nM.
As to `CN(CC#CCCC1SCCCS1)CCc1ccc2ccccc2c1`, the Kb in the test filed under Cavia porcellus [1] stood at 4730 nM.
Turning to `CCN(CC)CC#CCCC1(C2(O)c3ccccc3Oc3ccccc32)SCCCS1`, the Kb in the test listed under Cavia porcellus [1] was 160 nM. Moreover, the IC50 in test [2] was 2300 nM.
Take `CCN(CC)CC#CCCC1(C(O)(c2ccccc2)C2CCCC2)SCCCS1` (stereo not drawn): the Kb in the test listed under Cavia porcellus [1] was 980 nM.
Same read-out and setting: the value for `CCN(CC)CC#CCCC1(C2(O)CCOc3ccccc32)SCCCS1` (stereo not drawn) was 1940 nM.
For `CCOC(=O)C1=C(C)NC(C)=C(C(=O)OC)C1c1cccc([N+](=O)[O-])c1` (stereo not drawn) [NITRENDIPINE], the Kb in the test listed under Cavia porcellus [1] stood at 2 nM. Also, the IC50 in test [2] was 16 nM.
Regarding `CN(CC#CCCC1(C(O)(c2ccccc2)C2CCCCC2)SCCCS1)CCc1ccccc1` (stereo not drawn), the Kb in the test listed under Cavia porcellus [1] worked out at 3750 nM.
On the same count and under the same terms, for `CCN(C)CC#CCCC1(C2(O)c3ccccc3Sc3ccccc32)SCCCS1` the value was 570 nM; for `COc1ccc(CCN(C)CC#CCCC(O[Si](C)(C)C)(c2ccccc2)C2SCCCS2)cc1OC` (stereo not drawn), 570 nM; for `CN(C)CC#CCCC1(C2(O)c3ccccc3Oc3ccccc32)SCCCS1`, 1150 nM.
Regarding `CCN(C)CC#CCCC1(C2(O)c3ccccc3Sc3ccc(Cl)cc32)SCCCS1` (stereo not drawn), the Kb in the test listed under Cavia porcellus [1] worked out at 2530 nM.
For `CN(CC#CCCC(O)(c1ccccc1)C1SCCCS1)CCc1ccccc1` (stereo not drawn), the Kb in the test listed under Cavia porcellus [1] was determined as 2250 nM. Moreover, in test [2], the IC50 amounted to 1600 nM.
For `CN(CC#CCCC1(C2(O)c3ccccc3Sc3ccc(Cl)cc32)SCCCS1)CCCc1ccccc1` (stereo not drawn), the Kb in the test filed under Cavia porcellus [1] is above 7000 nM.
